Assay results taken from PMC7660780 (Journal of the American Heart Association: Cardiovascular …, 2020).
In brackets after ≈: the same amount, converted by molar mass. Several values for one entry are separate records, joined by “and”; a condition that tells them apart may be missing. Identical values can stand only once. Entries after “also recorded” stand apart in the source; their conditions may differ.

Legend:
Type in all cases: in vivo, human
[1] = test system: ADP‐induced platelet aggregation (20 μmol/L); experiment: Ex vivo inhibition of ADP-induced platelet aggregation; conditions: healthy volunteers
In short: (§1)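 Each participant got a single SC deltoid dose. Blood was drawn at baseline and at set times to 24 h into PPACK (100 μmol/L final). PRP was spun at 600 g or 300 g for 5 min at RT, and PPP at 2000 g for 9 min. High PRP counts were lowered with PPP. Turbidometric aggregation used 20 μmol/L ADP. IPA is the % fall in primary slope (≥15 s, 0.5 s sampling) versus the baseline sample, reported as mean±SD.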

[2] = test system: ADP‐induced platelet aggregation (20 μmol/L); experiment: Ex vivo inhibition of ADP-induced platelet aggregation; conditions: for IPA Mean (SD): 15 min post-dose; for IPA of the 1 participant who did not achieve the BED: 0.075 mg/kg SC dose escalation
[3] = test system: ADP‐induced platelet aggregation (20 μmol/L)
In short: as §1

[4] = RUC‐4 whole blood levels by LC-MS/MS; conditions: dose‐expansion group 0.075 mg/kg SC
[5] = Population pharmacokinetic model
[6] = test system: ADP‐induced platelet aggregation (20 μmol/L); experiment: Population pharmacodynamic model; conditions: for IC50: value ± spread as printed in pharmacokinetic data section
[7] = Safety measures in healthy volunteers; conditions: HVs
In short: (§2)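 The trial was double-blind, placebo-controlled and dose-escalating. In each cohort, 2 sentinels were dosed, then 5 more were randomized 4:1 to drug or placebo. Each received a single weight-based SC deltoid injection of 0.18–0.52 mL, followed by 15 min gentle pressure. Injection site checks, platelet counts, laboratory tests and clinical assessments ran at set times through 24 h and at 7 days. Adverse events were graded by CTCAE.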

[8] = Safety measures in patients with stable CAD receiving aspirin; conditions: stable CAD on aspirin
In short: as §2

[9] = Safety and tolerability, summary statements over the whole study
In short: as §2

[10] = stable CAD on aspirin, 0.075 mg/kg SC, dose escalation
[11] = 0.075 mg/kg SC, HVs and patients with stable CAD taking aspirin
[12] = dose escalation 0.04 mg/kg (n=2)
[13] = dose escalation 0.05 mg/kg (n=6)
[14] = dose escalation 0.075 mg/kg (n=6)
[15] = dose expansion 0.075 mg/kg (n=12)

SMILES: NCC(=O)Nc1cncc(-c2nn3c(=O)cc(N4CCNCC4)nc3s2)c1 [RUC‐4]
- IPA mean±SD ([1]; 0.05 mg/kg SC (n=6), 15 minutes): 71.8%±15.0%
- return of IPA toward baseline ([1]; 0.075 mg/kg SC): ≤ 4 h
- IPA mean±SD ([1]; 0.075 mg/kg SC (n=6), 15 minutes, 0.075 mg/kg): 84.7%±16.7% and 84.7%
- IPA median ([1]; 0.075 mg/kg SC, 15 minutes): 88.0%
- IPA of the individual participants not achieving the BED ([1]; 0.075 mg/kg SC, 15 minutes, 0.075 mg/kg): 76.5% and 55.8%
- IPA of the individual participants not achieving the BED ([1]; 0.075 mg/kg SC, 30 minutes postdose, 0.075 mg/kg): 68.6% and 73.1%
- IPA of the one CAD participant with much higher whole blood levels ([2]; dose‐expansion group 0.075 mg/kg SC, 5, 15, 30, and 60 minutes time points): 100%
- IPA Mean (SD) ([2]; stable CAD on aspirin, 0.04 mg/kg SC, 0.04 mg/kg): 53.6%±17.0%
- IPA Mean (SD) ([2]; stable CAD on aspirin, 0.05 mg/kg SC, 0.05 mg/kg): 76.9%±10.6%
- IPA of the 1 participant who did not achieve the BED ([2]; stable CAD on aspirin, 15 minutes): 65.4%
- IPA of the 1 participant who did not achieve the BED ([2]; stable CAD on aspirin, 30 minutes): 86.5%
- participants achieving the BED [2, 10]: 5 of 6
- return of IPA toward baseline [2, 10]: ≤ 4 h
- participants achieving the BED ([2]; stable CAD on aspirin, 0.075 mg/kg SC, dose expansion, additional participants): 6 of the 12
- IPA mean±SD ([2]; stable CAD on aspirin, 0.075 mg/kg SC, high‐weight group, 15 minutes): 88.0%±14.4%
- IPA mean±SD ([2]; stable CAD on aspirin, 0.075 mg/kg SC, high‐weight group, 30 minutes): 85.4%±21.0
- IPA mean±SD ([2]; stable CAD on aspirin, 0.075 mg/kg SC, low‐weight group, 15 minutes): 63.2%±21.4%
- IPA mean±SD ([2]; stable CAD on aspirin, 0.075 mg/kg SC, low‐weight group, 30 minutes): 67.8%±14.7%
- platelet inhibition (high‐grade) [3, 11]: > 80%
- time to onset of high-grade platelet inhibition [3, 11]: < 15 min
- time within which platelet inhibition largely resolved [3, 11]: ≤ 2 h
- time to peak of blood drug levels and platelet inhibition ([3]; subcutaneous administration): ≤ 15 min
- time to onset of high-grade inhibition of platelet aggregation ([3]; subcutaneous, 20 μmol/L of ADP): < 15 min
- time to return of IPA toward baseline ([3]; subcutaneous, 20 μmol/L of ADP): ≤ 2 h
- inhibition of platelet aggregation (high‐grade) ([3]; subcutaneous, 20 μmol/L of ADP, across the study populations): > 80%
- whole blood level of RUC‐4, group mean excluding the outlying participant ([4]; 5 minutes): 26.8 ± 26.5 ng/mL
- whole blood level of RUC‐4, one CAD participant with much higher levels ([4]; 5 minutes): 384 ng/mL
- whole blood level of RUC‐4, group mean excluding the outlying participant ([4]; 15 minutes): 74.3 ± 38.6 ng/mL
- whole blood level of RUC‐4, one CAD participant with much higher levels ([4]; 15 minutes): > 500 ng/mL
- whole blood level of RUC‐4, group mean excluding the outlying participant ([4]; 30 minutes): 71.3 ± 30.5 ng/mL
- whole blood level of RUC‐4, one CAD participant with much higher levels ([4]; 30 minutes): 307 ng/mL
- whole blood level of RUC‐4, group mean excluding the outlying participant ([4]; 60 minutes): 40.3 ± 7.3 ng/mL
- whole blood level of RUC‐4, one CAD participant with much higher levels ([4]; 60 minutes): 131 ng/mL
- Vp/F (apparent peripheral volume of distribution), geometric mean ([5]; SC, All Subjects): 221 L
- effect of aspirin on RUC‐4 pharmacokinetics or pharmacodynamics ([5]; pharmacokinetic and pharmacodynamic models, covariate aspirin): did not significantly affect
- IC50, geometric mean ([6]; cohort with aspirin): 0.0338 µg/mL (≈ 0.0875 µM)
- IC50, geometric mean ([6]; cohort without aspirin): 0.0342 µg/mL (≈ 0.0885 µM)
- gamma (coefficient) ([6]; sigmoidal Emax model): 1.31
- IC50 ([6]; with aspirin): 0.0347 ± 0.0079 µg/mL (≈ 0.0898 µM)
- IC50 ([6]; without aspirin): 0.0348 ± 0.0067 µg/mL (≈ 0.0901 µM)
- No. of TESAEs ([7]; 0.05 mg/kg (n=6)): 0
- Patients reporting a TEAE of bruising at the injection site ([7]; 0.05 mg/kg (n=6)): 0 (0.0) n (%)
- Patients reporting a non‐AE bruising at the injection site event ([7]; 0.05 mg/kg (n=6)): 2 (33.3) n (%)
- Patients reporting at least 1 bleeding AE ([7]; 0.05 mg/kg (n=6)): 0 (0.0) n (%)
- Patients reporting at least 1 injection site reaction adverse event ([7]; 0.05 mg/kg (n=6)): 0 (0.0) n (%)
- Patients reporting at least 1 related TEAE with CTCAE grade ≥3 ([7]; 0.05 mg/kg (n=6)): 0 (0.0) n (%)
- non‐AE bruising at the injection site, Grade 1 ([7]; 0.05 mg/kg (n=6)): 2 (33.3) n (%)
- non‐AE bruising at the injection site, Grade 2 ([7]; 0.05 mg/kg (n=6)): 0 (0.0) n (%)
- No. of TESAEs ([7]; 0.075 mg/kg (n=6)): 0
- Patients reporting a TEAE of bruising at the injection site ([7]; 0.075 mg/kg (n=6)): 0 (0.0) n (%)
- Patients reporting a non‐AE bruising at the injection site event ([7]; 0.075 mg/kg (n=6)): 0 (0.0) n (%)
- Patients reporting at least 1 bleeding AE ([7]; 0.075 mg/kg (n=6)): 0 (0.0) n (%)
- Patients reporting at least 1 injection site reaction adverse event ([7]; 0.075 mg/kg (n=6)): 0 (0.0) n (%)
- Patients reporting at least 1 related TEAE with CTCAE grade ≥3 ([7]; 0.075 mg/kg (n=6)): 0 (0.0) n (%)
- non‐AE bruising at the injection site, Grade 1 ([7]; 0.075 mg/kg (n=6)): 0 (0.0) n (%)
- non‐AE bruising at the injection site, Grade 2 ([7]; 0.075 mg/kg (n=6)): 0 (0.0) n (%)
- No. of TESAEs [8, 12]: 0
- Patients reporting a TEAE of bruising at the injection site [8, 12]: 0 (0.0) n (%)
- Patients reporting a non‐AE bruising at the injection site event [8, 12]: 0 (0.0) n (%)
- Patients reporting at least 1 bleeding AE [8, 12]: 0 (0.0) n (%)
- Patients reporting at least 1 injection site reaction AE [8, 12]: 0 (0.0) n (%)
- Patients reporting at least 1 related TEAE with CTCAE grade ≥3 [8, 12]: 0 (0.0) n (%)
- non‐AE bruising at the injection site, Grade 1 [8, 12]: 0 (0.0) n (%)
- non‐AE bruising at the injection site, Grade 2 [8, 12]: 0 (0.0) n (%)
- No. of TESAEs [8, 13]: 0
- Patients reporting a TEAE of bruising at the injection site [8, 13]: 0 (0.0) n (%)
- Patients reporting a non‐AE bruising at the injection site event [8, 13]: 2 (33.3) n (%)
- Patients reporting at least 1 bleeding AE [8, 13]: 0 (0.0) n (%)
- Patients reporting at least 1 injection site reaction AE [8, 13]: 0 (0.0) n (%)
- Patients reporting at least 1 related TEAE with CTCAE grade ≥3 [8, 13]: 0 (0.0) n (%)
- non‐AE bruising at the injection site, Grade 1 [8, 13]: 2 (33.3) n (%)
- non‐AE bruising at the injection site, Grade 2 [8, 13]: 0 (0.0) n (%)
- No. of TESAEs [8, 14]: 0
- Patients reporting a TEAE of bruising at the injection site [8, 14]: 0 (0.0) n (%)
- Patients reporting a non‐AE bruising at the injection site event [8, 14]: 4 (66.7) n (%)
- Patients reporting at least 1 bleeding AE [8, 14]: 0 (0.0) n (%)
- Patients reporting at least 1 injection site reaction AE [8, 14]: 0 (0.0) n (%)
- Patients reporting at least 1 related TEAE with CTCAE grade ≥3 [8, 14]: 0 (0.0) n (%)
- non‐AE bruising at the injection site, Grade 1 [8, 14]: 4 (66.7) n (%)
- non‐AE bruising at the injection site, Grade 2 [8, 14]: 0 (0.0) n (%)
- No. of TESAEs [8, 15]: 0
- Patients reporting a TEAE of bruising at the injection site [8, 15]: 0 (0.0) n (%)
- Patients reporting a non‐AE bruising at the injection site event [8, 15]: 5 (41.7) n (%)
- Patients reporting at least 1 bleeding AE [8, 15]: 0 (0.0) n (%)
- Patients reporting at least 1 injection site reaction AE [8, 15]: 0 (0.0) n (%)
- Patients reporting at least 1 related TEAE with CTCAE grade ≥3 [8, 15]: 0 (0.0) n (%)
- non‐AE bruising at the injection site, Grade 1 [8, 15]: 5 (41.7) n (%)
- non‐AE bruising at the injection site, Grade 2 [8, 15]: 0 (0.0) n (%)
- No. of TESAEs ([8]; total RUC‐4 0.075 mg/kg (n=18)): 0
- Patients reporting a TEAE of bruising at the injection site ([8]; total RUC‐4 0.075 mg/kg (n=18)): 0 (0.0) n (%)
- Patients reporting a non‐AE bruising at the injection site event ([8]; total RUC‐4 0.075 mg/kg (n=18)): 9 (50.0) n (%)
- Patients reporting at least 1 bleeding AE ([8]; total RUC‐4 0.075 mg/kg (n=18)): 0 (0.0) n (%)
- Patients reporting at least 1 injection site reaction AE ([8]; total RUC‐4 0.075 mg/kg (n=18)): 0 (0.0) n (%)
- Patients reporting at least 1 related TEAE with CTCAE grade ≥3 ([8]; total RUC‐4 0.075 mg/kg (n=18)): 0 (0.0) n (%)
- non‐AE bruising at the injection site, Grade 1 ([8]; total RUC‐4 0.075 mg/kg (n=18)): 9 (50.0) n (%)
- non‐AE bruising at the injection site, Grade 2 ([8]; total RUC‐4 0.075 mg/kg (n=18)): 0 (0.0) n (%)
- adverse events leading to study drug discontinuation [9]: none leading to study drug discontinuation
- drug‐related changes in laboratory values [9]: no drug‐related changes in laboratory values
- injection site reactions (including bruising), severity [9]: mild
- platelet counts during the course of treatment [9]: stable
- transient reduction in platelet count, single participant [9]: 120 000 /μL
- serious adverse events ([9]; SC 0.04-0.075 mg/kg): no serious adverse events; also recorded: No SAEs were observed
- bleeding events, number of patients ([9]; limited to the injection site): 3 patients
- severity of bleeding events ([9]; modified Bleeding Academic Research Consortium type 1): mild
